Assay outcomes: PubChem, several laboratories
Hits are enriched below; roughly 2.8% of the tested compounds scored in any of these assays.
MC4R antag cAMP = blocks human MC4R cAMP signaling; 360,000 compounds, 0.48% hits; MC4R-expressing cells, MTII-stimulated cAMP, LANCE TR-FRET; inhibition, % at 6.5 µM; P32245;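 active = inhibition above its plate's cutoff, the mean of tested wells on that plate plus 3 SD, cut at about 29% in these data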
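System: U2OS-MC4R stable cell line; Technique: Eu-cAMP/anti-cAMP TR-FRET, emission 671 nm; Repeats: single well per compound; Also added: Melanotan II; Dosing: one concentration, 6.5 µM nominal; Schedule: 30-min compound, 1-h challenge, 1-h detection, room temperature.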
MC4R ag barr = activates human MC4R beta-arrestin recruitment; activation, % at 8.9 µM; P32245; U2OS MC4R beta-arrestin complementation, luminescence; percent of melanotan II response, DMSO zero; 360,000 compounds, 0.98% hits;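 active = activation above a per-plate cutoff, the mean activation of sample wells on that plate plus 3 SD, cut at about 8% in these data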
m5-HT2A agonist = mouse HTR2A agonism via beta-arrestin recruitment; P35363; 360,000 compounds, 0.66% hits; activation, % at 7.6 µM; CHO-K1 mHTR2A beta-arrestin complementation, luminescence; percent of 30 µM serotonin response; AID 624169;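 active = activation above a run cutoff, the mean activation of all tested compounds plus 3 SD, cut at about 14% in these data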
EBI2 antag = EBI2 (human) antagonism; EBI2 beta-arrestin recruitment, luminescence, 7a,25-OHC stimulated; 360,000 compounds, 0.81% hits; inhibition, % at 5 µM; P32249; in the data active = inhibition above about 38%;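 note: enzyme fragment complementation signal reports receptor beta-arrestin coupling in cells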
Target sequence (P32249 whole entry, looked up, the tested form may be a part): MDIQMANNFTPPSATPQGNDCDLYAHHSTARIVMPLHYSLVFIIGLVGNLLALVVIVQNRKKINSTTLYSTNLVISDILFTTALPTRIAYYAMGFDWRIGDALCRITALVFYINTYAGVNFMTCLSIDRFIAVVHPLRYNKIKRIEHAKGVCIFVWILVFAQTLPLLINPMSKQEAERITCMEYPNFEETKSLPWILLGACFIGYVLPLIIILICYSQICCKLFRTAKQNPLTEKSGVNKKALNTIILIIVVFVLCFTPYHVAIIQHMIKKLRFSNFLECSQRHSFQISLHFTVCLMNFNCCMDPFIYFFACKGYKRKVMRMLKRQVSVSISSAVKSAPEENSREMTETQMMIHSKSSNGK
EBI2 conf = confirmation of human EBI2 receptor antagonists; shares compounds with EBI2 antag; EBI2 beta-arrestin luminescence, 7a,25-OHC antagonism; inhibition, % at 5 µM; 2,400 compounds, 29% hits;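 active = inhibition of at least 50%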
EBI2 agonist = counter-screen for EBI2 antagonists: EBI2 agonist activity. EBI2-expressing cells, agonist mode, luminescence, 60 min; 0% vehicle, 100% 7α,25-dihydroxycholesterol control. 2,400 tested, under 10 active. activation, % at 5 µM. shares compounds with EBI2 antag;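 active = activation of at least 50%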
bGal counter = counter-screen for EBI2 antagonists: E. coli beta-galactosidase inhibition; AID 652176; purified beta-galactosidase, luminescent Galacton Star, 15 min; shares compounds with EBI2 antag; 2,400 compounds, 1% hits; inhibition, % at 5 µM;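 active = replicate-average signal at least 3 plate SD below neutral wells, shown as high inhibition, flagging enzyme-inhibiting false positives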;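 note: higher means stronger loss of beta-gal luminescence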
Hits are given with their value.

COc1ccccc1C(=O)OCc1c(F)cccc1Cl was read as MC4R antag cAMP inactive, MC4R ag barr inactive, m5-HT2A agonist inactive and EBI2 antag inactive.
C/C(=N\NC(=O)c1c[nH]c2ccccc12)c1ccccn1 was read as MC4R antag cAMP inactive, MC4R ag barr inactive, m5-HT2A agonist inactive and EBI2 antag inactive.
COCCCn1c(=O)/c(=C\c2ccccc2OC(F)F)s/c1=C(/C#N)C(N)=O was read as MC4R antag cAMP inactive, MC4R ag barr inactive, m5-HT2A agonist inactive and EBI2 antag inactive.
For Cc1ccc(CON=C2CCN(c3ncc(C(F)(F)F)cc3Cl)CC2)cc1 the results were MC4R antag cAMP inactive, MC4R ag barr inactive, m5-HT2A agonist inactive, EBI2 antag 42.8, EBI2 conf inactive, EBI2 agonist inactive and bGal counter inactive.
For OC[C@@H]1CN(Cc2ccc(F)cc2)C[C@H](n2cnc3c(NC4CC4)ncnc32)O1 the results were MC4R antag cAMP inactive, MC4R ag barr inactive, m5-HT2A agonist inactive, EBI2 antag 65, EBI2 conf 66, EBI2 agonist inactive and bGal counter inactive.
Screening CC1(c2nnnn2Cc2ccccc2)CCC(=O)N1Cc1ccco1 (configuration not stated) returned m5-HT2A agonist inactive and EBI2 antag inactive.
COc1ccc(/C=C/C(=O)c2cc3c(cc2N)OCO3)cc1 was read as MC4R antag cAMP inactive, MC4R ag barr inactive, m5-HT2A agonist inactive, EBI2 antag 62.7, EBI2 conf inactive, EBI2 agonist inactive and bGal counter inactive.
`Cc1ccc(CNC(=O)c2ccc(N3CCCC3=O)cc2)cc1` gave MC4R antag cAMP inactive, MC4R ag barr inactive, m5-HT2A agonist inactive, EBI2 antag 62.7, EBI2 conf inactive, EBI2 agonist inactive and bGal counter inactive.
`Cc1cc(/C=C(\C#N)C(=O)OCC(=O)NC(=O)NC(C)(C)C)c(C)n1CCC(C)C` gave MC4R antag cAMP inactive, MC4R ag barr inactive, m5-HT2A agonist inactive and EBI2 antag inactive.
For CCC1CCCCN1S(=O)(=O)c1ccc(NC(=O)c2ccncc2)cc1 (configuration not stated) the results were MC4R antag cAMP inactive, MC4R ag barr inactive, m5-HT2A agonist inactive and EBI2 antag inactive.
`COc1ccc(-c2nc(C)ncc2-c2ccc(Cl)cc2)c(O)c1` gave MC4R antag cAMP inactive, MC4R ag barr inactive, m5-HT2A agonist inactive, EBI2 antag 54.0, EBI2 conf inactive, EBI2 agonist inactive and bGal counter inactive.
Screening O=C(c1cc2cc(F)ccc2[nH]1)N1CCN(c2cccc(Cl)c2)CC1 returned MC4R antag cAMP inactive, MC4R ag barr inactive, m5-HT2A agonist inactive, EBI2 antag 61, EBI2 conf inactive, EBI2 agonist inactive and bGal counter inactive.
Screening CCOc1ccc(-c2nc(N)ncc2-c2ccc(Cl)cc2)c(O)c1 returned MC4R antag cAMP inactive, MC4R ag barr inactive, m5-HT2A agonist inactive, EBI2 antag 58.8, EBI2 conf inactive, EBI2 agonist inactive and bGal counter inactive.
Screening CCC(C)(C)C1CCC2(CC1)NC(=O)N(CC(=O)Nc1nc(-c3ccc(C)cc3)cs1)C2=O (configuration not stated) returned MC4R antag cAMP inactive, MC4R ag barr inactive, m5-HT2A agonist inactive, EBI2 antag 42.9, EBI2 conf inactive, EBI2 agonist inactive and bGal counter inactive.
For c1ccc(-c2cc3nc(NCc4cccs4)nc(NCc4ccc5occc5c4)c3s2)cc1 the results were MC4R antag cAMP inactive, MC4R ag barr inactive, m5-HT2A agonist inactive and EBI2 antag inactive.
CCOc1ncccc1C(=O)Nc1ccc(C(=O)Nc2ccc(OC)cc2)cc1 was read as MC4R antag cAMP inactive, MC4R ag barr inactive, m5-HT2A agonist inactive, EBI2 antag 57, EBI2 conf inactive, EBI2 agonist inactive and bGal counter inactive.
`CN(CCc1ccccc1)C(=O)CC1C(=O)NCCN1Cc1ccccn1` (configuration not stated) gave MC4R antag cAMP inactive, MC4R ag barr inactive, m5-HT2A agonist inactive and EBI2 antag inactive.
Screening CC1Cc2c([nH]c3ccccc23)C2c3ccccc3CN12 (configuration not stated) returned MC4R antag cAMP inactive, MC4R ag barr inactive, m5-HT2A agonist inactive and EBI2 antag inactive.
